Experiment [1] concerns Escherichia coli. The experiment is described as follows: Antibacterial activity against Escherichia coli after 24 hrs by MTT assay. It counts as functional. An outline of the steps: (§1)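 Broth microdilution in Mueller–Hinton medium. Compounds from a 100 μg/mL DMSO stock were serially diluted, and inoculum was about 10⁵ cfu/mL. Plates were incubated 24 h at 37 °C and MIC was read visually. MTT (2 mg/mL in PBS pH 7.4) was then added for 4–5 h at room temperature, dye extracted with acidified isopropanol for 12 h, and OD read at 550 nm.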

In experiment [2] the test system is Pseudomonas fluorescens. Kind of experiment: Antibacterial activity against Pseudomonas fluorescens after 24 hrs by MTT assay. It counts as functional. The method, boiled down:
as §1
For orientation: Tetrazolium dyes change colour on reduction, which living cells bring about.

The test system of experiment [3] is Staphylococcus aureus. Kind of experiment: Antibacterial activity against Staphylococcus aureus after 24 hrs by MTT assay. In kind it is functional. The method, boiled down: as §1
In experiment [4] the test system is Bacillus subtilis. The experiment is described as follows: Antibacterial activity against Bacillus subtilis after 24 hrs by MTT assay. It counts as functional. An outline of the steps:
as §1

The nature of experiment [5]: Inhibition of Escherichia coli N-terminal His-tagged FabH expressed in Escherichia coli BL21(DE3) after 25 mins. The method, boiled down:
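His-tagged E. coli FabH was Ni-NTA purified. Reaction: 1 nM FabH, 2.5 μM holo-ACP, 20 mM sodium phosphate pH 7.0, 0.5 mM DTT, 0.25 mM MgCl₂. Started with 25 μM acetyl-CoA plus [³H]acetyl-CoA and run 25 min. Stopped with cold 50% TCA, pellet washed and dissolved in NaOH, ³H counted by scintillation. Inhibitors added from DMSO, final ≤2% DMSO, to give IC50.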

The structures appear in SMILES notation.

Regarding `Oc1ccc(F)cc1/C=N/c1ccc(Br)cc1`, the Activity was 25 µg/mL in experiment [1], 25 µg/mL in experiment [2], 50 µg/mL in experiment [3] and 50 µg/mL in experiment [4].
What is called IC50 is the point on the concentration scale where inhibition reaches its midpoint. A high value points to lower potency. For `Oc1ccc(F)cc1/C=N/c1ccccc1Cl`, inhibition in experiment [5] was half-maximal at 11.7 µM (IC50). The Activity in experiment [1] was 6.25 µg/mL; in experiment [2] it was 12.5 µg/mL; in experiment [3] it was 12.5 µg/mL; in experiment [4], 12.5 µg/mL.
On to `Oc1ccc(F)cc1/C=N/C1CCCCC1`, for which, in experiment [5], the IC50 came to 7.4 µM. Also, the Activity in experiment [1] stood at 6.25 µg/mL; in experiment [2], 12.5 µg/mL; in experiment [3], 12.5 µg/mL; in experiment [4], 25 µg/mL.
`Oc1ccc(F)cc1/C=N/CCN1CCNCC1` gave a half-inhibitory concentration (IC50) in experiment [5] of 48.5 µM. For the same compound, the Activity in experiment [1] was determined as 12.5 µg/mL; in experiment [2], 25 µg/mL; in experiment [3], 25 µg/mL; in experiment [4] it was 50 µg/mL.
`Oc1ccc(F)cc1/C=N/c1ccccc1F` showed an IC50 in experiment [5] of 8.6 µM. In addition, the Activity was 6.25 µg/mL in experiment [1], 6.25 µg/mL in experiment [2], 6.25 µg/mL in experiment [3] and 12.5 µg/mL in experiment [4].
For `Oc1ccc(F)cc1/C=N/CCN1CCOCC1`, the Activity was determined as 25 µg/mL in experiment [1], 25 µg/mL in experiment [2], 50 µg/mL in experiment [3] and 50 µg/mL in experiment [4].
Compound `Oc1ccc(F)cc1/C=N/CC1CCCCC1` returned an IC50 in experiment [5] of 6.8 µM. The Activity was found to be 6.25 µg/mL in experiment [1], 6.25 µg/mL in experiment [2], 25 µg/mL in experiment [3] and 12.5 µg/mL in experiment [4].
In turn, `Oc1ccc(F)cc1/C=N/c1ccc(F)cc1` came in with a concentration for half-maximal inhibition (IC50) in experiment [5] of 28.6 µM. Besides, the Activity in experiment [1] was found to be 12.5 µg/mL; in experiment [2], 12.5 µg/mL; in experiment [3] it was 12.5 µg/mL; in experiment [4], 25 µg/mL.
As for `Oc1ccc(F)cc1/C=N/c1ccccn1`, the Activity is 50 µg/mL in experiment [1], 100 µg/mL in experiment [2], 100 µg/mL in experiment [3] and greater than 100 µg/mL in experiment [4].
As for `NC[C@H]1O[C@H](O[C@H]2[C@H](O)[C@@H](O[C@H]3O[C@H](CO)[C@@H](O)[C@H](N)[C@H]3O)[C@H](N)C[C@@H]2N)[C@H](O)[C@@H](O)[C@@H]1O` [KANAMYCIN], the Activity in experiment [1] amounted to 3.13 µg/mL; in experiment [2] it was 3.13 µg/mL; in experiment [3], 1.56 µg/mL; in experiment [4] it was 1.56 µg/mL.
Consider `O=[N+]([O-])c1ccc(/N=C/c2cc(F)ccc2O)cc1`, for which the Activity in experiment [1], in experiment [2], in experiment [3] and in experiment [4] was greater than 100 µg/mL in each case.
For `CCN(CC)CCC/N=C/c1cc(F)ccc1O`, the Activity in experiment [1], in experiment [2], in experiment [3] and in experiment [4] was greater than 100 µg/mL throughout.
As for `Oc1ccc(F)cc1/C=N/C1CCN(Cc2ccccc2)CC1`, the Activity in experiment [1], in experiment [2], in experiment [3] and in experiment [4] was greater than 100 µg/mL each time.
The compound `Oc1ccc(F)cc1/C=N/c1ccc(Cl)cc1` returned an IC50 in experiment [5] of 42.5 µM. The Activity in experiment [1] was found to be 12.5 µg/mL; in experiment [2], 25 µg/mL; in experiment [3], 25 µg/mL; in experiment [4], 50 µg/mL.
Regarding `Oc1ccc(F)cc1/C=N/C1CCCC1`, 18.4 µM corresponded to half-maximal inhibition in experiment [5] (IC50). The Activity in experiment [1] turned out to be 12.5 µg/mL; in experiment [2], 12.5 µg/mL; in experiment [3] it was 25 µg/mL; in experiment [4], 25 µg/mL.
For `CC(C)c1ccc(/N=C/c2cc(F)ccc2O)cc1`, the Activity was greater than 100 µg/mL in experiment [1], 100 µg/mL in experiment [2], greater than 100 µg/mL in experiment [3] and greater than 100 µg/mL in experiment [4].
As to `Cc1ccc(/N=C/c2cc(F)ccc2O)cc1`, the Activity in experiment [1] is 50 µg/mL; in experiment [2], 50 µg/mL; in experiment [3] it was 100 µg/mL; in experiment [4], greater than 100 µg/mL.
With `Oc1ccc(/N=C/c2cc(F)ccc2O)cc1`, the Activity in experiment [1], in experiment [2], in experiment [3] and in experiment [4] was greater than 100 µg/mL in each case.
`Oc1ccc(CC/N=C/c2cc(F)ccc2O)cc1` had an IC50 in experiment [5] of 2.7 µM. For the same compound, the Activity in experiment [1] turned out to be 1.56 µg/mL; in experiment [2] it was 3.13 µg/mL; in experiment [3], 1.56 µg/mL; in experiment [4], 6.25 µg/mL.
On to `CN(C)CCC/N=C/c1cc(F)ccc1O`, for which the Activity in experiment [1], in experiment [2], in experiment [3] and in experiment [4] was greater than 100 µg/mL in each case.
Turning to `Oc1ccc(F)cc1/C=N/CCCN1CCOCC1`, the Activity in experiment [1], in experiment [2], in experiment [3] and in experiment [4] was greater than 100 µg/mL in each case.

(Values after ChEMBL document CHEMBL1240424, “Design and synthesis of potent inhibitors of beta-ketoacyl-acyl carrier protein synthase III (FabH) as potential antibacterial agents” (Eur J Med Chem, 2010).)
